This is an account of results in ChEMBL document CHEMBL1130143, “Probes for narcotic receptor-mediated phenomena. 25. Synthesis and evaluation of N-alkyl-substituted (alpha-piperazinylbenzyl)benzamides as novel, highly selective delta opioid receptor agonists” (J Med Chem, 1997).

In general, IC50 refers to the concentration that inhibits the measured activity by half. The low end stands for greater potency, the high end for weaker potency.

Chain of Delta-type opioid receptor (Rattus norvegicus, UniProt P33533) (P33533 whole entry): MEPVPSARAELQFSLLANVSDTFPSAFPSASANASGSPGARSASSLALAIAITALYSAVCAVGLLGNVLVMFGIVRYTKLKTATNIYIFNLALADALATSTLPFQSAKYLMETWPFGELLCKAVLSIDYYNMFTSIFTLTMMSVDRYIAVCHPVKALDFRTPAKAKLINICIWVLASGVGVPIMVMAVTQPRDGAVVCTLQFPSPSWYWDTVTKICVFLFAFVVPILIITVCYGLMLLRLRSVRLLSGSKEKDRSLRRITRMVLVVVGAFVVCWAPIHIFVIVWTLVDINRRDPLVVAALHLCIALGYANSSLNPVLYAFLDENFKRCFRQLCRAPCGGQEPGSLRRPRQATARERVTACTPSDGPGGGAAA
Chain of Opioid receptors; mu & delta (Rattus norvegicus) (P33533 whole entry, looked up): as the sequence (P33533 whole entry) above
Chain of Opioid receptors; mu & delta (Rattus norvegicus) (P33535 whole entry, looked up): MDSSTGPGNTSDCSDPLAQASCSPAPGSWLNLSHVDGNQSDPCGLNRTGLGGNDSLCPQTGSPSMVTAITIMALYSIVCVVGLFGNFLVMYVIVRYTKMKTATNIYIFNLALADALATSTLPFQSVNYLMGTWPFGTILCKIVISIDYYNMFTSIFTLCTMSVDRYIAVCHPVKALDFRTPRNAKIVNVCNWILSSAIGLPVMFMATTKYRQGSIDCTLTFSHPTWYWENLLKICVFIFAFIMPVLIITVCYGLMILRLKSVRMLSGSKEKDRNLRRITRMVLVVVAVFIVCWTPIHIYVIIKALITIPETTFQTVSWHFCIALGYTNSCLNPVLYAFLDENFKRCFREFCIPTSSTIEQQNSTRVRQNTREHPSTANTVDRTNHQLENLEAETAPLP
Chain of Mu-type opioid receptor (Homo sapiens, UniProt P35372) (P35372 whole entry): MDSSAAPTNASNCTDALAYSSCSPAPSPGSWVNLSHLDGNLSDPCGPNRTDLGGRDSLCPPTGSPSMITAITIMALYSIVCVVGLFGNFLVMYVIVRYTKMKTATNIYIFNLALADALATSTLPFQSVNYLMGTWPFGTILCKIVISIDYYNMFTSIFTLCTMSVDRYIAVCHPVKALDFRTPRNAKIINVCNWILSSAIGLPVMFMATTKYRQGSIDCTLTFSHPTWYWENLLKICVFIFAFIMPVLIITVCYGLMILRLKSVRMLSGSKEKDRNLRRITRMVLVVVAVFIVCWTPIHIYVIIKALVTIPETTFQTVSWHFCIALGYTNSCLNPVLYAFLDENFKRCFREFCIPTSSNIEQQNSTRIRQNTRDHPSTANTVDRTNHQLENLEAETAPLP

The target in one test is Delta-type opioid receptor (Homo sapiens, UniProt P41143). Briefly: Binding affinity for Opioid receptor delta 1 by the inhibition of binding of [3H]-p-DPDPE human cloned receptors.
Chain of Delta-type opioid receptor (Homo sapiens, UniProt P41143) (P41143 whole entry): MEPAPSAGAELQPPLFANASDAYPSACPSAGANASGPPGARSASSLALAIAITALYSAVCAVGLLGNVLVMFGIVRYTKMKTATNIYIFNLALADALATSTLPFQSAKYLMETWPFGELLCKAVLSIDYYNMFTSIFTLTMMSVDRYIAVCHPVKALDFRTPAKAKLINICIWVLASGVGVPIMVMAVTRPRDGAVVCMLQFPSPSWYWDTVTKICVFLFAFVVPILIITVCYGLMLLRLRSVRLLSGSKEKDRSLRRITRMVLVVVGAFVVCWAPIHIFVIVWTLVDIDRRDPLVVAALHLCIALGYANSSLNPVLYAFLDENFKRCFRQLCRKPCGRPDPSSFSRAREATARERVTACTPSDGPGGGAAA
Settings: not given
The essentials: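 Crude membranes from CHO cells stably expressing human δ receptor, with 0.75 nM [³H]-p-Cl-DPDPE. Samples incubated 3 h at 25 °C; nonspecific binding from 10 μM naltrexone; 10 inhibitor concentrations, with totals in duplicate. Filtered on PEI-treated glass-fiber filters, washed with cold saline, scintillation counted. IC50 by nonlinear regression.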
On to `C=CCN1C[C@H](C)N([C@H](c2ccc(C(=O)N3CCCC3)cc2)c2cccc(OC)c2)C[C@H]1C`, for which the IC50 was 26.6 nM.

As to `C=CCN1C[C@H](C)N([C@H](c2ccc(C(=O)N(C)CC)cc2)c2cccc(OC)c2)C[C@H]1C`, the IC50 turned out to be 8 nM.

The target in the next test is Mu-type opioid receptor (Rattus norvegicus, UniProt P33535). The test can be described thus: Binding affinity for Opioid receptor mu 1 by the inhibition of binding of [3H]DAMGO in rat brain membranes. The class given is cell membranes.
Chain of Mu-type opioid receptor (Rattus norvegicus, UniProt P33535) (P33535 whole entry): as the sequence (P33535 whole entry, looked up) above
Settings: not given
An outline of the steps:
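Rat brain membranes with [³H]DAMGO at 1-3 nM, incubated 4 h at 25 °C in 50 mM Tris-HCl pH 7.4 plus protease inhibitor cocktail. Nonspecific binding measured with 20 μM levallorphan. Radioligand displaced by nine drug concentrations, in two runs. Drugs diluted in 10 mM Tris-HCl pH 7.4 containing 1 mg/mL BSA. IC50 reported.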
The molecule `C=CCN1C[C@H](C)N([C@@H](c2ccc(C(=O)N3CCCC3)cc2)c2cccc(OC)c2)C[C@H]1C` came in with an IC50 above 2500 nM.

`C=CCN1C[C@H](C)N([C@H](c2ccc(C(=O)NC(CC)CC)cc2)c2cccc(OC)c2)C[C@H]1C` displayed an IC50 above 2500 nM.

Molecule `C=CCN1C[C@H](C)N([C@@H](c2ccc(C(=O)N(CC)CCCC)cc2)c2cccc(OC)c2)C[C@H]1C` returned an IC50 of 5880 nM.

Turning to `C=CCN1C[C@H](C)N([C@@H](c2ccc(C(=O)N(C)CC)cc2)c2cccc(OC)c2)C[C@H]1C`, the IC50 is above 2500 nM.

Turning to `C=CCN1C[C@H](C)N([C@H](c2ccc(C(=O)N3CCCC3)cc2)c2cccc(OC)c2)C[C@H]1C`, the IC50 was above 2500 nM.

On to `C=CCN1C[C@H](C)N([C@H](c2ccc(C(=O)N(C)CC)cc2)c2cccc(OC)c2)C[C@H]1C`, for which the IC50 turned out to be 7370 nM.

The target in a further test is Kappa-type opioid receptor (Cavia porcellus, UniProt P41144). The test can be described thus: Binding affinity for Opioid receptor kappa 1 by the inhibition of binding of [3H]U-69593 in guinea pig brain membranes.
Chain of Kappa-type opioid receptor (P41144 whole entry): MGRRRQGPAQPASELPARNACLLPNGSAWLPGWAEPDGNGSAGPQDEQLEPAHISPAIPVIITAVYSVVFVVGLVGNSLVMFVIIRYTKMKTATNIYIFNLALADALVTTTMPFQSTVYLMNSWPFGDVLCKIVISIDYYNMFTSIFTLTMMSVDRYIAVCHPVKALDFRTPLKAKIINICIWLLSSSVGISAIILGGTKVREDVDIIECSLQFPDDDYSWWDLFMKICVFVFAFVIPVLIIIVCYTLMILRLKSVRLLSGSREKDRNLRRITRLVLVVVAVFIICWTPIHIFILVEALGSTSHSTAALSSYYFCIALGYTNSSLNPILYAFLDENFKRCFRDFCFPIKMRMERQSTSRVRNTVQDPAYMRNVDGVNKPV
Settings: not given
Type of test: cell membranes. An outline of the steps: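 Guinea pig brain membranes, first depleted of μ and δ sites by pretreatment with irreversible ligands BIT and FIT. Nonspecific binding from 1 μM U69,593. Nine concentrations, run twice. IC50 reported.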
With `C=CCN1C[C@H](C)N([C@@H](c2ccc(C(=O)N3CCCC3)cc2)c2cccc(OC)c2)C[C@H]1C`, the IC50 was above 10000 nM.

In turn, `C=CCN1C[C@H](C)N([C@H](c2ccc(C(=O)NC(CC)CC)cc2)c2cccc(OC)c2)C[C@H]1C` registered an IC50 above 2500 nM.

For the molecule `C=CCN1C[C@H](C)N([C@@H](c2ccc(C(=O)N(CC)CCCC)cc2)c2cccc(OC)c2)C[C@H]1C`, the IC50 was above 10000 nM.

`C=CCN1C[C@H](C)N([C@@H](c2ccc(C(=O)N(C)CC)cc2)c2cccc(OC)c2)C[C@H]1C`: the IC50 is above 2500 nM.

For `C=CCN1C[C@H](C)N([C@H](c2ccc(C(=O)N3CCCC3)cc2)c2cccc(OC)c2)C[C@H]1C`, the IC50 is above 10000 nM.

`C=CCN1C[C@H](C)N([C@H](c2ccc(C(=O)N(C)CC)cc2)c2cccc(OC)c2)C[C@H]1C` showed an IC50 above 10000 nM.

A further test concerns the target Delta-type opioid receptor (Rattus norvegicus, UniProt P33533). The test can be described thus: Binding affinity for Opioid receptor delta 1 by the inhibition of binding of [3H]DADAL in rat brain membranes. The class given is cell membranes.
Settings: not given
An outline of the steps: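 Rat brain membranes labelled with [³H]DADLE at 1.7-2.5 nM. Incubation 3-4 h at 25 °C in Tris-HCl pH 7.4 with 100 mM choline chloride, 3 mM MnCl₂, protease inhibitor cocktail and 100 nM DAMGO to block μ sites. Nonspecific binding defined with 20 μM levallorphan. Nine test concentrations, run twice. IC50 reported.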
`C=CCN1C[C@H](C)N([C@@H](c2ccc(C(=O)N3CCCC3)cc2)c2cccc(OC)c2)C[C@H]1C` returned an IC50 of 265 nM.

With `C=CCN1C[C@H](C)N([C@H](c2ccc(C(=O)NC(CC)CC)cc2)c2cccc(OC)c2)C[C@H]1C`, the IC50 was 176 nM.

For `C=CCN1C[C@H](C)N([C@@H](c2ccc(C(=O)N(CC)CCCC)cc2)c2cccc(OC)c2)C[C@H]1C`, the IC50 came out at 151 nM.

As for `C=CCN1C[C@H](C)N([C@@H](c2ccc(C(=O)N(C)CC)cc2)c2cccc(OC)c2)C[C@H]1C`, the IC50 was 60.6 nM.

Molecule `C=CCN1C[C@H](C)N([C@H](c2ccc(C(=O)N3CCCC3)cc2)c2cccc(OC)c2)C[C@H]1C` displayed an IC50 of 18.1 nM.

`C=CCN1C[C@H](C)N([C@H](c2ccc(C(=O)N(C)CC)cc2)c2cccc(OC)c2)C[C@H]1C` came in with an IC50 of 4.2 nM.

The next test has as its target Mu-type opioid receptor (Homo sapiens, UniProt P35372). Briefly: Binding affinity for micro receptors by the inhibition of binding of [3H]DAMGO to Opioid receptor mu 1 in human cloned receptors.
Settings: not given
The essentials: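 Crude membranes from B82 mouse fibroblasts stably expressing human μ receptor, with 1.0 nM [³H]DAMGO. Samples incubated 3 h at 25 °C; nonspecific binding from 10 μM naltrexone; 10 inhibitor concentrations, with totals in duplicate. Filtered on PEI-treated glass-fiber filters, washed with cold saline, scintillation counted. IC50 by nonlinear regression.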
For the molecule `C=CCN1C[C@H](C)N([C@H](c2ccc(C(=O)N3CCCC3)cc2)c2cccc(OC)c2)C[C@H]1C`, the IC50 amounted to 6190 nM.

The molecule `C=CCN1C[C@H](C)N([C@H](c2ccc(C(=O)N(C)CC)cc2)c2cccc(OC)c2)C[C@H]1C` showed an IC50 of 12100 nM.

The next test is filed under the species Cavia porcellus. Briefly: Binding affinity ratio of kappa opioid receptor (guinea pig brain membranes) with respect to delta opioid receptor( rat brain membranes). The class given is cell membranes. Particulars: Membrane. An outline of the steps:
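Ratio of IC50 from [³H]U69,593 binding to μ/δ-depleted guinea pig brain membranes over IC50 from [³H]DADLE binding to rat brain membranes (μ sites blocked with 100 nM DAMGO). Both assays run at 25 °C in Tris-HCl pH 7.4, nine concentrations, run twice.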
As to `C=CCN1C[C@H](C)N([C@@H](c2ccc(C(=O)N3CCCC3)cc2)c2cccc(OC)c2)C[C@H]1C`, the Ratio is above 38.

On to `C=CCN1C[C@H](C)N([C@H](c2ccc(C(=O)NC(CC)CC)cc2)c2cccc(OC)c2)C[C@H]1C`, for which the Ratio is above 14.

On to `C=CCN1C[C@H](C)N([C@@H](c2ccc(C(=O)N(CC)CCCC)cc2)c2cccc(OC)c2)C[C@H]1C`, for which the Ratio is above 66.

Take `C=CCN1C[C@H](C)N([C@@H](c2ccc(C(=O)N(C)CC)cc2)c2cccc(OC)c2)C[C@H]1C`: the Ratio was above 41.

Consider `C=CCN1C[C@H](C)N([C@H](c2ccc(C(=O)N3CCCC3)cc2)c2cccc(OC)c2)C[C@H]1C`, for which the Ratio is above 552.

With `C=CCN1C[C@H](C)N([C@H](c2ccc(C(=O)N(C)CC)cc2)c2cccc(OC)c2)C[C@H]1C`, the Ratio was above 2380.

Another test has as its target Opioid receptors; mu & delta (Rattus norvegicus) (UniProt P33533+P33535). The test can be described thus: Binding affinity ratio on mu opioid receptor( rat brain membranes) with respect to delta opioid receptor (rat brain membranes).
Settings: not given
The essentials:
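Ratio of IC50 from [³H]DAMGO binding to rat brain membranes over IC50 from [³H]DADLE binding to rat brain membranes (μ sites blocked with 100 nM DAMGO). Both assays run at 25 °C in Tris-HCl pH 7.4, nine concentrations, run twice.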
Turning to `C=CCN1C[C@H](C)N([C@@H](c2ccc(C(=O)N3CCCC3)cc2)c2cccc(OC)c2)C[C@H]1C`, the Ratio was above 9.4.

On to `C=CCN1C[C@H](C)N([C@H](c2ccc(C(=O)NC(CC)CC)cc2)c2cccc(OC)c2)C[C@H]1C`, for which the Ratio is above 14.

For the molecule `C=CCN1C[C@H](C)N([C@@H](c2ccc(C(=O)N(CC)CCCC)cc2)c2cccc(OC)c2)C[C@H]1C`, the Ratio turned out to be 39.

Turning to `C=CCN1C[C@H](C)N([C@@H](c2ccc(C(=O)N(C)CC)cc2)c2cccc(OC)c2)C[C@H]1C`, the Ratio was above 41.

Take `C=CCN1C[C@H](C)N([C@H](c2ccc(C(=O)N3CCCC3)cc2)c2cccc(OC)c2)C[C@H]1C`: the Ratio was above 138.

Consider `C=CCN1C[C@H](C)N([C@H](c2ccc(C(=O)N(C)CC)cc2)c2cccc(OC)c2)C[C@H]1C`, for which the Ratio came out at 1760.

In another test the target is Opioid receptors; mu & delta (Homo sapiens) (UniProt P41143+P35372). Briefly: Relative binding affinity to mu and delta opioid receptors. Type of test: protein assay.
Chain of Opioid receptors; mu & delta (Homo sapiens) (P35372 whole entry, looked up): as the sequence (P35372 whole entry) above
Chain of Opioid receptors; mu & delta (Homo sapiens) (P41143 whole entry, looked up): as the sequence (P41143 whole entry) above
Settings: not given
On to `C=CCN1C[C@H](C)N([C@H](c2ccc(C(=O)N3CCCC3)cc2)c2cccc(OC)c2)C[C@H]1C`, for which the Mu/delta ratio was 233.

Take `C=CCN1C[C@H](C)N([C@H](c2ccc(C(=O)N(C)CC)cc2)c2cccc(OC)c2)C[C@H]1C`: the Mu/delta ratio stood at 1510.
